Screening data (PubChem BioAssay)
Diaphorase inh: diaphorase inhibitors and chemical oxidizers, primary screen, counter-screen for diaphorase-coupled primary assays, biochemical, uHTS, resorufin fluorescence; diaphorase resazurin-to-resorufin fluorescence, NADH, 16 min; bacterial (C. kluyveri) enzyme, not human; inhibition, % at 20 µM; actives 0.69% (n = 190,000); AID 1217, 2008;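 active = primary screen inhibition at 20 µM above a set limit, cut at about 50% in these data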
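controls = No-NADH positive control and DMSO neutral control | system = Clostridium kluyveri diaphorase enzyme | timing = reaction incubation of 16 min at room temperature | signal = resorufin fluorescence 544/590 nm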
Arbovirus anti: antivirals against arbovirus infection, primary screen, cell-based, full library, 10K replicate subset; arbovirus infection cell-based antiviral screen; inhibition, % at 10 µM; actives 0.37% (n = 200,000); AID 1251, 2008; in the data active = inhibition above about 30%
Diaph act CS: compounds boosting diaphorase resazurin reduction – biochemical, uHTS, resorufin fluorescence, counter-screen for diaphorase-coupled primary assays, primary screen; Diaphorase/resazurin coupled assay, 16 min; stronger effect = higher value; 1 = vehicle wells, 0 = NADH-free wells; activation factor at 20 µM; actives 0.005% (n = 190,000);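 active = diaphorase activity raised at least twofold by the compound at 20 µM; inactive = activation factor below 2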
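Material: bacterial diaphorase enzyme (C. kluyveri); amount: enzyme 0.07 U/mL final; reagent: NADH substrate 0.114 mM plus resazurin dye 0.1 mM, final; doses: single compound dose of 20 µM, 1% DMSO final; timing: 16 min enzyme reaction, ambient temperature; measured by: fluorescence of resorufin, 544 nm excitation, 590 nm emission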
G6PDH CS: L. mesenteroides G6PDH inhibitors, counter-screen for G6PDH-coupled screening assays, biochemical, Leuconostoc mesenteroides enzyme; Purified L. mesenteroides G6PDH, diaphorase/resazurin coupled fluorescence, 45 min; inhibition, % at 5 µM; actives 0.12% (n = 200,000); in the data active = inhibition above about 50%
HKDC1 inhibitor: HKDC1 hexokinase inhibitors, primary screen, biochemical, fluorescence, uHTS. Q2TB90. actives 0.16% (n = 340,000). inhibition, % at 20 µM. recombinant HKDC1, G6PDH/diaphorase resazurin coupled fluorescence;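 active = inhibition above about 35% when tested at 20 µM, limit read from the data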
Target sequence (Q2TB90 whole entry, looked up): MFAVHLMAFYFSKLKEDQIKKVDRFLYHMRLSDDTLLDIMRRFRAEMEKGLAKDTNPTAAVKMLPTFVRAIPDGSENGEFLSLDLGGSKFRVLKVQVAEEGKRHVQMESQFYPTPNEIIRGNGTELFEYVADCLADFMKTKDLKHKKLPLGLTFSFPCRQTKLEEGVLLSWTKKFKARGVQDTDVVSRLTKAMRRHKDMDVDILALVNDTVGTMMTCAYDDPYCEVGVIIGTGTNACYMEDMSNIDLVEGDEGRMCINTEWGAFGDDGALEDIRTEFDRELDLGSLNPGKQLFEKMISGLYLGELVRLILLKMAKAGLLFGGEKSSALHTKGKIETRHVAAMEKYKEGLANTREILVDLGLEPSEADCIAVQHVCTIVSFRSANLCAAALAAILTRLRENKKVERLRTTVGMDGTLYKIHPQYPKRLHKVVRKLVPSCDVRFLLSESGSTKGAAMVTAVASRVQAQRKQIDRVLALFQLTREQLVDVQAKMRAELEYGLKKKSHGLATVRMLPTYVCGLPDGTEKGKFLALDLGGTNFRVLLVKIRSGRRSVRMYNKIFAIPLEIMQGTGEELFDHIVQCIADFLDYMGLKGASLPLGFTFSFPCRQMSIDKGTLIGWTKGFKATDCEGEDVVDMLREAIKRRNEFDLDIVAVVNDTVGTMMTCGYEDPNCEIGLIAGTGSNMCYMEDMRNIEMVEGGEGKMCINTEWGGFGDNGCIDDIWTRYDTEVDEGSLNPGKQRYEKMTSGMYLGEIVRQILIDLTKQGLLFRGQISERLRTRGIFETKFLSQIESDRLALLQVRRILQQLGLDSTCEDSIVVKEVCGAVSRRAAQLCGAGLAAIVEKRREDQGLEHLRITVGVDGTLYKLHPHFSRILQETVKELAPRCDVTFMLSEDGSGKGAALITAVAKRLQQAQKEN
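Material: recombinant HKDC1 hexokinase; Amount: HKDC1 at 5 µg/mL; Medium: Tris pH 8.0 buffer with MgCl2, Tween-20, BSA, BME; Schedule: 90 min reaction incubation at room temperature, dark; Technique: coupled resazurin fluorescence, excitation 525 nm, emission 613 nm.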
A number is an active result; . = inactive; / = no result given. An excerpt weighted towards active compounds, which were near 0.74% of everything screened.

SMILES	Diaphorase inh	Arbovirus anti	Diaph act CS	G6PDH CS	HKDC1 inhibitor
O=C(Nc1ccc(F)cc1)C1CCC(N2C(=O)c3ccccc3C2=O)CC1 (stereo not drawn)	.	.	.	.	.
NC(CO)C(=O)NNCc1ccc(O)c(O)c1O (stereo not drawn)	74	.	.	.	.
CC(C)(C)OC(=O)N1Cc2ccccc2C[C@H]1C(=O)NCC(=O)NCC1CCCO1 (stereo partly drawn)	/	/	/	/	.
CC1=C(C#N)C(=O)NC(=O)/C1=C\c1ccc(-c2ccc(C)cc2[N+](=O)[O-])o1	57	.	.	.	.
CC(C)C(c1nnnn1Cc1ccc(F)cc1)N1CCN(c2ccc(O)cc2)CC1 (stereo not drawn)	62	.	.	.	.
C=CCn1c(SC(C)C#N)nc2sc(CC)cc2c1=O (stereo not drawn)	.	.	.	.	.
O=[N+]([O-])c1ccc(NN=Cc2cc(Br)ccc2O)nc1	/	/	/	/	.
COc1ccc(-c2nc(NC(=O)c3n[nH]c(=O)c4ccccc34)sc2C)cc1	.	44	.	.	.
Cc1ccccc1NCc1ccc(O)c2ncccc12	92	.	.	.	.
O=C(Oc1c(CN2CCOCC2)cc(Cl)c2cccnc12)c1ccccc1	.	.	.	.	.
CCOc1ccc(CN(C)Cc2cc(=O)oc3c(C)c(C)ccc23)cc1OC	/	/	/	/	.
Oc1ccc(/C=N/Nc2nc(N3CCCC3)nc(N3CCCC3)n2)cc1O	72	.	.	.	.
CC(=O)Nc1ccc(NC(=O)CC2Nc3cccc4cccc(c34)NC2=O)cc1 (stereo not drawn)	77	.	.	.	.
CC(=O)c1ccc(NC(=O)CC2Nc3cccc4cccc(c34)NC2=O)cc1 (stereo not drawn)	84	.	.	.	.
CCCC(Oc1ccc(Br)cc1)c1nc2c3cc(OC)c(OC)cc3nc(=S)n2[nH]1 (stereo not drawn)	.	.	.	.	.
CCC(C)n1c(C)nc2c(c1=O)c1nc3ccccc3nc1n2CCC1=CCCCC1 (stereo not drawn)	64	.	.	.	.
C[C@]12c3[nH]c4ccccc4c3CCN1C(=O)C(CC(=O)NCc1cccc(C(F)(F)F)c1)C[C@@H]2C(=O)N1CCOCC1 (stereo partly drawn)	/	/	/	/	.
Cc1cccn2c(=O)c(C=O)c(Nc3ccccc3)nc12	/	/	/	/	.
Cc1nnc2sc(SCc3cccc(Cl)c3)nn2c1=O	.	31	.	.	.
Cc1cc(=O)c2c(O)c(O)ccc2o1	72	.	.	.	.
O=C(O)c1cccc(Cl)n1	/	/	/	/	.
Cc1ccccc1NC(=O)CN1C(=O)S/C(=C\c2cccn2-c2cccc(C(=O)O)c2)C1=O	.	.	.	.	.
Fc1ccc(NC(=S)Nc2cccc3cnccc23)cc1	.	.	.	51	.
CCN(CC)CCCNC(=S)N1CCC(c2nc3ccccc3[nH]2)CC1	/	/	/	/	.
CC(=O)N(C)C1=C(N2CCOCC2)C(=O)c2ccccc2C1=O	.	.	.	55	.
SMILES	Diaphorase inh	Arbovirus anti	Diaph act CS	G6PDH CS	HKDC1 inhibitor
CN(C)c1cccc2c(C=C(C#N)C#N)ccc(N(C)C)c12	62	.	.	.	.
COc1cccc(C2CC(=O)N3CN(c4cccc(Cl)c4C)CSC3=C2C#N)c1OC (stereo not drawn)	51	.	.	.	.
CCOc1ccc(-c2cc3nc(C4CCN(C(=O)OC(C)(C)C)CC4)c(C(=O)O)cn3n2)cc1	.	50	.	.	.
CS(=O)(=O)N1CCN(c2ccc([N+](=O)[O-])c(SCc3ccco3)c2)CC1	57	.	.	.	.
Cc1ccc(CN(C)C2CCN(C)CC2)cc1	/	/	/	/	.
COc1ccc(C2c3cc4c(cc3OC(N3CCOCC3)C2C)OCO4)c(OC)c1 (stereo not drawn)	/	/	/	/	.
COc1cc(C(Nc2ccccn2)c2ccc3ccc(C)nc3c2O)cc(OC)c1O (stereo not drawn)	63	.	.	61	.
Oc1ccc(C=Nc2ccc3ncccc3c2)c(O)c1	68	.	.	56	/
O=C(c1cccc(Br)c1)N1CCCc2ccccc21	/	/	/	/	.
N=C1/C(=C\c2ccc(-c3ccc(C(=O)O)cc3)o2)C(=O)N=C2SC=C(c3ccccc3)N12	/	/	/	/	40
